This passage reports Tm and folding enthalpy results from the array DNA melting data of Ke et al. (doi:10.1101/2024.01.08.574731).

A short description of data set [1]: melting temperature; fluorescence melt of hairpins on a sequencing array, two-state fit, raised by 9.35 °C to match UV melts. As to conditions: sodium 0.088 M. An outline of the steps:
(§1)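 In 50 mM Na-HEPES pH 8.0 containing 25 mM NaCl, hairpins from the library on a sequenced MiSeq flow cell were imaged for Cy3 fluorescence at 2.5 °C steps up to 60 °C, with Cy3 and quencher oligos annealed. After normalisation to pre-quench Cy3 and to control constructs, two-state fits with bootstrapping gave melting temperature and folding enthalpy. Four replicates were combined by inverse-variance weighting, and fitted temperatures were shifted up by 9.35 °C to match UV melts.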

Data set [2] in a line: folding enthalpy; higher = less favourable; fluorescence melt of hairpins on a sequencing array, two-state fit. Conditions: sodium 0.088 M. An outline of the steps:
as §1

In the case of GATGGTGGAAACACCACC (.(((((....))))).), the Tm in data set [1] worked out at 44.6 °C. Also, the folding enthalpy in data set [2] is -13.6 kcal/mol.
As for GGCTTCGGAAACGAGGTC (.(.(((....))).).), in data set [1], the Tm is 39.3 °C. Also, the folding enthalpy in data set [2] was -26.3 kcal/mol.
As for GGACTGCGAAAGCACTCC (((.(((....))).))), in data set [1], the Tm was found to be 38.9 °C. For the same sequence, the folding enthalpy in data set [2] is -8.91 kcal/mol.
As for GGGTACGAAAGTAGGCCC ((((((....)))..))), in data set [1], the Tm is 38.6 °C. Moreover, the folding enthalpy in data set [2] is -20.1 kcal/mol.
In the case of GTACCTCGAAAGAGATAC (((.(((....))).))), the Tm in data set [1] came to 38.7 °C. In data set [2], the folding enthalpy is -28.3 kcal/mol.
Consider GTAGTAGGAAACTACTAC (((((((....))))))), for which the Tm in data set [1] is 53.3 °C. Further, the folding enthalpy in data set [2] is -41.9 kcal/mol.
Consider GATCAGTAACTGATC ((((((...)))))), for which the Tm in data set [1] was found to be 47.9 °C. Moreover, in data set [2], the folding enthalpy was -37.8 kcal/mol.
Take GTGTCTGGAAACGGATAC ((.((.(....).)).)): in data set [1], the Tm stood at 36.6 °C. Further, the folding enthalpy in data set [2] is -17.2 kcal/mol.
Consider GCCTAGCGAAAGCTCTGC ((..(((....)))..)), for which the Tm in data set [1] was 34.3 °C. The folding enthalpy in data set [2] was -11.7 kcal/mol.
Regarding GATACTGGAAACAGCATC (((.(((....))).))), in data set [1], the Tm stood at 34.2 °C. Also, the folding enthalpy in data set [2] was -27.5 kcal/mol.
Turning to GCGTGAGAAATCACGC ((((((....)))))), the Tm in data set [1] came to 69 °C. The folding enthalpy in data set [2] was -29.5 kcal/mol.
For the sequence GGCCGGGGAAACCTGGCC ((((.((....)).)))), the Tm in data set [1] worked out at 68 °C. Further, the folding enthalpy in data set [2] was -38.4 kcal/mol.
As to GTCTAGCGAAAGCTCGAC (((.(((....))).))), in data set [1], the Tm came to 50 °C. Also, the folding enthalpy in data set [2] is -28.2 kcal/mol.
Take GTACCCGAAAGGGGTAC ((((((....))).))): the Tm in data set [1] turned out to be 59.2 °C. The folding enthalpy in data set [2] was -27.8 kcal/mol.
For the sequence GTGCCGGGAAACCAGCAC ((((.((....)).)))), the Tm in data set [1] stood at 50.1 °C. Moreover, the folding enthalpy in data set [2] is -33.9 kcal/mol.
In the same order, the values of GATCGAATCATCGATC ((((((....)))))) are 51.9 °C and -35.7 kcal/mol.
For GGGCAAACGAAAGTTCCC (((..(((....)))))), in that order: 35.6 °C and -19.5 kcal/mol.
Regarding GCAGACGAAAGTCAGTGC ((((((....)))..))), the Tm in data set [1] amounted to 46.4 °C. Further, the folding enthalpy in data set [2] was -19 kcal/mol.
For GAAAGCGAAAGCTCGTTC ((((((....)))..))), the Tm in data set [1] was found to be 25.9 °C. Further, the folding enthalpy in data set [2] is -9.57 kcal/mol.
On to GCCGCTCGAAAGAGGGC (((.(((....)))))), for which the Tm in data set [1] was determined as 55.2 °C. Besides, the folding enthalpy in data set [2] was -22.9 kcal/mol.
Regarding CGAGTCGGAAACGAGTCG (((.(((....))).))), the Tm in data set [1] was 55.9 °C. For the same sequence, in data set [2], the folding enthalpy was -35.9 kcal/mol.
GAGTGGGGAAACCTACTC ((((.((....)).)))): the Tm in data set [1] stood at 46.4 °C. Besides, the folding enthalpy in data set [2] is -30.6 kcal/mol.
In the same order, the values of CGTCCGGAAACGGGCACG ((((((....)))..))) are 38.9 °C and -12.4 kcal/mol.
With GCTCCCGAAAGGGATAGC ((((((....)))..))), the Tm in data set [1] was 48.4 °C. Further, in data set [2], the folding enthalpy is -17.5 kcal/mol.
As for GGGTACGAAAGTAGCCC ((((((....))).))), the Tm in data set [1] stood at 56.2 °C. In addition, the folding enthalpy in data set [2] is -26.3 kcal/mol.
Turning to GAGTCACCGAAAGGTCTC (((..(((....)))))), the Tm in data set [1] turned out to be 28.1 °C. For the same sequence, in data set [2], the folding enthalpy was -12.6 kcal/mol.
As to GATCTACTGATAGATC ((((((....)))))), the Tm in data set [1] amounted to 39.3 °C. Also, the folding enthalpy in data set [2] is -28.8 kcal/mol.
For the sequence GCGGAGGGAAACCTTCGC (((.(((....))).))), in data set [1], the Tm is 56.5 °C. Besides, in data set [2], the folding enthalpy was -46.5 kcal/mol.
Regarding GCGCTGGGAAACCAACGC (((.(((....))).))), in data set [1], the Tm turned out to be 52.7 °C. Also, the folding enthalpy in data set [2] was -47.8 kcal/mol.
In the same order, the values of GTCTCGGGAAACTGAGGC (.(((.(....).))).) are 38.8 °C and -30.8 kcal/mol.
For GATCCTCACAGGATC ((((((...)))))), in data set [1], the Tm amounted to 54 °C. In data set [2], the folding enthalpy is -27.2 kcal/mol.
On to GAAGACCCGAAAGGGTTC (((..(((....)))))), for which the Tm in data set [1] was found to be 32.6 °C. Moreover, in data set [2], the folding enthalpy is -8.91 kcal/mol.
For GATCATCATTATGATC ((((((....)))))), in that order: 46.8 °C and -34.6 kcal/mol.
Consider GCGTCTAAACGC ((((....)))), for which, in data set [1], the Tm turned out to be 54.4 °C. For the same sequence, in data set [2], the folding enthalpy was -23 kcal/mol.
Regarding GATCAAGTGTTGATC ((((((...)))))), the Tm in data set [1] was found to be 40.9 °C. Also, the folding enthalpy in data set [2] was -32 kcal/mol.
With AGCAGGAAACTGCT (((((....))))), in data set [1], the Tm was 52.7 °C. In addition, in data set [2], the folding enthalpy was -22.8 kcal/mol.
In the same order, the values of GCGTTAAACGC ((((...)))) are 50.9 °C and -19 kcal/mol.
